Laboratory results as given in ChEMBL document CHEMBL1126205, “Novel spirosuccinimides with incorporated isoindolone and benzisothiazole 1,1-dioxide moieties as aldose reductase inhibitors and antihyperglycemic agents” (1992).
Active and inactive are the calls of the source. No cut-off for these calls is given here.

What was measured:
[1] = test system: Mus musculus; experiment: Antihyperglycemic activity measured as percent decrease in mice plasma glucose at 100 mg/Kg/day; type: functional
Method in brief: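 Male db/db (C57BL/KsJ) mice, 4–6 per group, dosed at 100 mg/kg per day. Plasma glucose of the drug-treated group is expressed as percent decrease relative to a vehicle-treated control group. Values are mean ± SE, with p < 0.05 marked.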

[2] = biological target: Aldo-keto reductase family 1 member B1 (Bos taurus) (UniProt P16116); experiment: NADPH-dependent inhibition of glyceraldehyde reduction by partially purified aldose reductase from bovine lens at 10e-5 M
Method in brief: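 Partially purified aldose reductase from bovine lens. Inhibition of NADPH-dependent glyceraldehyde reduction was measured at a single test concentration. Values are % inhibition of enzymatic activity, mean of two determinations.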

[3] = biological target: Aldo-keto reductase family 1 member B1 (Bos taurus) (UniProt P16116); experiment: In vitro aldose reductase inhibitory activity measured by NADPH-dependent inhibition of glyceraldehyde reduction in a partially purified bovine lens preparation at 10E-6 M
Method in brief: (§1)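 Aldose reductase partially purified from bovine lens. Inhibition of NADPH-dependent glyceraldehyde reduction is measured at the single stated concentration and reported as percent inhibition, the mean of two determinations.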

[4] = biological target: Aldo-keto reductase family 1 member B1 (Bos taurus) (UniProt P16116); experiment: In vitro aldose reductase inhibitory activity measured by NADPH-dependent inhibition of glyceraldehyde reduction in a partially purified bovine lens preparation at 10E-7 M; method in brief: as §1
[5] = test system: Rattus norvegicus; experiment: In vivo galactitol inhibitory activity measured by its ability to inhibit galactitol accumulation in sciatic nerve at 3 mg/Kg/day; NS=Not significant (% Inhibition); type: functional, organism-based
Method in brief: (§2)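 Rats (n = 6) fed 20% galactose for 4 days, with compound given in the diet at the stated daily dose. Galactitol accumulation was measured in lens, sciatic nerve and diaphragm, and % inhibition was taken versus the nontreated group. Means are from three to eight drug-treated tissue samples. Dunnett's multiple comparison test was applied, with p > 0.05 reported as not significant.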

[6] = test system: Rattus norvegicus; experiment: In vivo galactitol inhibitory activity measured by its ability to inhibit galactitol accumulation in lens at 3 mg/Kg/day; NS=Not significant (% Inhibition); type: functional, organism-based; conditions: Lens of camera-type eye
Method in brief: (§3)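 Rats (n = 6) fed 20% galactose for 4 days, with compound given in the diet at the stated mg/kg per day. Galactitol accumulation in lens, sciatic nerve or diaphragm is scored as percent inhibition versus the non-treated group, as means of 3–8 drug-treated tissue samples. Dunnett's multiple comparison test applies; NS means p > 0.05.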

[7] = test system: Rattus norvegicus; experiment: In vivo galactitol inhibitory activity measured by its ability to inhibit galactitol accumulation in diaphragm at 3 mg/Kg/day; NS=Not significant (% Inhibition); type: functional, organism-based; method in brief: as §3
[8] = test system: Rattus norvegicus; experiment: In vivo galactitol inhibitory activity measured by its ability to inhibit galactitol accumulation in diaphragm at 10 mg/Kg/day; type: functional; method in brief: as §3
[9] = test system: Rattus norvegicus; experiment: In vivo galactitol inhibitory activity measured by its ability to inhibit galactitol accumulation in lens at 10 mg/Kg/day; type: functional; conditions: Lens of camera-type eye; method in brief: as §3
[10] = test system: Rattus norvegicus; experiment: In vivo galactitol inhibitory activity measured by its ability to inhibit galactitol accumulation in sciatic nerve at 10 mg/Kg/day; type: functional; conditions: Rattus norvegicus, Sciatic nerve; method in brief: as §2
[11] = test system: Rattus norvegicus; experiment: In vivo galactitol inhibitory activity measured by its ability to inhibit galactitol accumulation in sciatic nerve at 6 mg/Kg/day; type: functional; method in brief: as §2
[12] = test system: Rattus norvegicus; experiment: In vivo galactitol inhibitory activity measured by its ability to inhibit galactitol accumulation in diaphragm at 6 mg/Kg/day; type: functional; method in brief: as §3
[13] = test system: Rattus norvegicus; experiment: In vivo galactitol inhibitory activity measured by its ability to inhibit galactitol accumulation in lens at 6 mg/Kg/day; NS=Not significant (% Inhibition); type: functional, organism-based; conditions: Lens of camera-type eye; method in brief: as §3
[14] = test system: Rattus norvegicus; experiment: In vivo galactitol inhibitory activity measured by its ability to inhibit galactitol accumulation in sciatic nerve at 10 mg/Kg/day; NS=Not significant (% Inhibition); type: functional, organism-based; method in brief: as §2
[15] = test system: Rattus norvegicus; experiment: In vivo galactitol inhibitory activity measured by its ability to inhibit galactitol accumulation in sciatic nerve at 6 mg/Kg/day; NS=Not significant (% Inhibition); type: functional, organism-based; method in brief: as §2
[16] = test system: Rattus norvegicus; experiment: In vivo galactitol inhibitory activity measured by its ability to inhibit galactitol accumulation in lens at 10 mg/Kg/day; NS=Not significant (% Inhibition); type: functional; conditions: Lens of camera-type eye; method in brief: as §3
[17] = test system: Rattus norvegicus; experiment: In vivo galactitol inhibitory activity measured by its ability to inhibit galactitol accumulation in diaphragm at 6 mg/Kg/day; NS=Not significant (% Inhibition); type: functional, organism-based; method in brief: as §3
[18] = test system: Rattus norvegicus; experiment: In vivo galactitol inhibitory activity measured by its ability to inhibit galactitol accumulation in lens at 6 mg/Kg/day; type: functional, Lens of camera-type eye; method in brief: as §3

Row | SMILES | Decrease [1] [%] | inhibition [3] [%] | further results
1 | Cc1oc(-c2ccccc2)nc1CCN1C2(CC(=O)NC2=O)c2ccccc2S1(=O)=O (centres undefined) | <15 | – | –
2 | O=C1CC2(C(=O)N1)c1ccccc1C(=O)N2Cc1cccc(Br)c1 (centres undefined) | <15 | – | –
3 | CSc1ccc(CN2C3(CC(=O)NC3=O)c3ccccc3S2(=O)=O)cc1 (centres undefined) | <15 | – | –
4 | O=C1CC2(C(=O)N1)c1ccccc1S(=O)(=O)N2Cc1ccc2ccccc2c1Br (centres undefined) | <15 | 25 | inhibition [2]: 59%
5 | CN1C(=O)c2ccc(Cl)cc2C12CC(=O)NC2=O (single isomer, unassigned; (+)) [listing 1 of 2 here] | – | 82 | inhibition [4]: 39%
6 | O=C1CC2(C(=O)N1)c1ccccc1S(=O)(=O)N2Cc1ccc([N+](=O)[O-])cc1 (centres undefined) | <15 | 0 | inhibition [2]: 37%
7 | O=C1CC2(C(=O)N1)c1ccccc1S(=O)(=O)N2Cc1ccc(Br)cc1F (centres undefined) | 48 | 0 | inhibition [2]: 52%
8 | O=C1CC2(C(=O)N1)c1ccccc1S(=O)(=O)N2CCCCc1ccc(Cl)cc1 (centres undefined) | 20 | – | –
9 | CCC(CC)N1C2(CC(=O)NC2=O)c2ccccc2S1(=O)=O (centres undefined) | 31 | – | –
10 | CN1C2(CC(=O)NC2=O)c2ccccc2S1(=O)=O (centres undefined) | <15 | 0 | inhibition [2]: 40%
11 | CCCCCc1ccc(CN2C(=O)c3ccccc3C23CC(=O)NC3=O)cc1 (centres undefined) | <15 | – | –
12 | O=C1CC2(C(=O)N1)c1ccccc1C(=O)N2Cc1ccccc1 (centres undefined) | 22 | – | –
13 | O=C1CC2(C(=O)N1)c1ccccc1S(=O)(=O)N2Cc1ccc(I)cc1 (centres undefined) | <15 | – | –
14 | CC(=O)Nc1ccc(CN2C3(CC(=O)NC3=O)c3ccccc3S2(=O)=O)cc1 (centres undefined) | <15 | – | –
15 | CCCCN1C2(CC(=O)NC2=O)c2ccccc2S1(=O)=O (centres undefined) | <15 | – | –
16 | CSc1ccc2c(c1)C(=O)N(C)C21CC(=O)NC1=O (centres undefined) | <15 | 60 | inhibition [5]: inactive; inhibition [6]: inactive; inhibition [7]: inactive
17 | O=C1CC2(C(=O)N1)c1ccccc1S(=O)(=O)N2Cc1c(F)c(F)c(F)c(F)c1F (centres undefined) | <15 | – | –
18 | CN1C(=O)c2cc3ccccc3cc2C12CC(=O)NC2=O (centres undefined) | <15 | 82 | inhibition in vivo at 10 mg/kg/day [8]: 59%; inhibition [4]: 37%; inhibition in vivo at 10 mg/kg/day [9]: 14%; inhibition in vivo at 10 mg/kg/day [10]: 47%
19 | O=C1CC2(C(=O)N1)c1ccccc1S(=O)(=O)N2Cc1ccc(Br)cc1Cl (centres undefined) | <15 | – | –
20 | O=C1CC2(C(=O)N1)c1ccccc1S(=O)(=O)N2c1ccc(Br)cc1 (centres undefined) | <15 | – | inhibition [2]: 0%
21 | O=C1CC2(C(=O)N1)c1ccccc1C(=O)N2Cc1ccc(Br)cc1 (centres undefined) | <15 | – | –
22 | O=C1CC2(C(=O)N1)c1ccccc1S(=O)(=O)N2Cc1ccccc1 (centres undefined) | <15 | 0 | inhibition [2]: 45%
23 | COc1ccc2c(C(=S)N(C)CC(=O)O)cccc2c1C(F)(F)F [TOLRESTAT] | – | – | inhibition in vivo at 6 mg/kg/day [11]: 53%; inhibition in vivo at 6 mg/kg/day [12]: 80%; inhibition [13]: inactive
24 | O=C1CC2(C(=O)N1)c1ccccc1S(=O)(=O)N2Cc1ccc(Cl)cc1Cl (centres undefined) | 19 | – | –
25 | COC(=O)c1ccc2c(c1)C1(CC(=O)NC1=O)N(C)C2=O (centres undefined) | <15 | 49 | inhibition [5]: inactive; inhibition [14]: inactive; inhibition in vivo at 10 mg/kg/day [8]: 16%; inhibition [4]: 14%; inhibition [6]: inactive; inhibition [15]: inactive; inhibition [7]: inactive; inhibition [16]: inactive; inhibition [13]: inactive; inhibition [17]: inactive
26 | O=C1CC2(C(=O)N1)c1ccccc1S(=O)(=O)N2Cc1ccc(-c2ccccc2)cc1 (centres undefined) | <15 | 15 | inhibition [2]: 54%

Row | SMILES | Decrease [1] [%] | inhibition [3] [%] | further results
27 | Nc1ccc(CN2C3(CC(=O)NC3=O)c3ccccc3S2(=O)=O)cc1 (centres undefined) | <15 | – | –
28 | CCN1C2(CC(=O)NC2=O)c2ccccc2S1(=O)=O (centres undefined) | <15 | – | –
29 | CCCCN1C(=O)c2ccccc2C12CC(=O)NC2=O (centres undefined) | <15 | 0 | –
30 | O=C1CC2(C(=O)N1)c1ccccc1C(=O)N2Cc1ccc(I)cc1 (centres undefined) | <15 | – | –
31 | O=C1CC2(C(=O)N1)c1ccccc1S(=O)(=O)N2CCc1ccc(Br)cc1 (centres undefined) | 25 | – | inhibition [2]: 0%
32 | COc1ccc2c(c1)C(=O)N(C)C21CC(=O)NC1=O (centres undefined) | <15 | 56 | inhibition [5]: inactive; inhibition [6]: inactive; inhibition [7]: inactive
33 | Cc1oc(-c2ccccc2)nc1CCOc1ccc(CN2C3(CC(=O)NC3=O)c3ccccc3S2(=O)=O)cc1 (centres undefined) | <15 | – | –
34 | O=C1CC2(C(=O)N1)c1ccccc1S(=O)(=O)N2Cc1ccc(C(F)(F)F)cc1 (centres undefined) | <15 | 0 | inhibition [2]: 34%
35 | CN1C(=O)c2ccc(Cl)cc2C12CC(=O)NC2=O (single isomer, unassigned; (+)) [listing 2 of 2 here] | – | – | inhibition in vivo at 6 mg/kg/day [11]: 58%; inhibition in vivo at 6 mg/kg/day [12]: 67%; Inhibition [18]: 21%
36 | Cc1cc(Br)ccc1CN1C2(CC(=O)NC2=O)c2ccccc2S1(=O)=O (centres undefined) | <15 | – | –
37 | O=C1CC2(C(=O)N1)c1ccccc1S(=O)(=O)N2Cc1ccccc1F (centres undefined) | <15 | – | –
38 | Cc1oc(-c2ccccc2)nc1CCOc1ccc(N2C3(CC(=O)NC3=O)c3ccccc3S2(=O)=O)cc1 (centres undefined) | <15 | – | –
39 | O=C1CC2(C(=O)N1)c1ccccc1S(=O)(=O)N2Cc1ccc2ccccc2c1 (centres undefined) | <15 | 20 | inhibition [2]: 57%
40 | O=C1CC2(C(=O)N1)c1ccccc1S(=O)(=O)N2Cc1ccc(F)cc1 (centres undefined) | <15 | – | –
41 | CN1C(=O)c2ccc([N+](=O)[O-])cc2C12CC(=O)NC2=O (centres undefined) | <15 | 77 | inhibition [5]: inactive; inhibition [4]: 32%; inhibition [6]: inactive; inhibition [7]: inactive
42 | O=C1CC2(C(=O)N1)c1ccccc1C(=O)N2Cc1c(F)cccc1Cl (centres undefined) | <15 | – | –
43 | CN1C(=O)c2ccc(Cl)cc2C12CC(=O)NC2=O (stereo in doubt; 32) | – | 80 | inhibition [4]: 37%; inhibition [13]: inactive
44 | O=C1CC2(C(=O)N1)c1ccccc1S(=O)(=O)N2Cc1ccc(Br)cc1 (centres undefined) | 37 | – | –
45 | CN1C(=O)c2cc(Br)ccc2C12CC(=O)NC2=O (centres undefined) | <15 | 71 | inhibition [5]: inactive; inhibition [14]: inactive; inhibition in vivo at 6 mg/kg/day [12]: 27%; inhibition in vivo at 10 mg/kg/day [8]: 39%; inhibition [4]: 27%; inhibition [6]: inactive; inhibition [15]: inactive; inhibition [7]: inactive; inhibition [16]: inactive; inhibition [13]: inactive
46 | O=C(O)CN1C2(CC(=O)NC2=O)c2ccccc2S1(=O)=O (centres undefined) | – | – | inhibition [2]: 0%
47 | CC(C)(C)c1ccc(CN2C(=O)c3ccccc3C23CC(=O)NC3=O)cc1 (centres undefined) | <15 | – | –
48 | O=C1CC2(C(=O)N1)c1ccccc1S(=O)(=O)N2Cc1ccc(Oc2ccccc2)cc1 (centres undefined) | <15 | 24 | inhibition [2]: 67%
49 | O=C1CC2(C(=O)N1)c1ccccc1S(=O)(=O)N2Cc1cccc(Br)c1 (centres undefined) | <15 | – | –
50 | O=C1CC2(C(=O)N1)C(=O)N(Cc1ccc(Br)cc1F)c1c(Cl)cccc12 (centres undefined) | <15 | 92 | inhibition in vivo at 10 mg/kg/day [8]: 84%; inhibition [4]: 83%; inhibition in vivo at 10 mg/kg/day [9]: 36%; inhibition in vivo at 10 mg/kg/day [10]: 86%
51 | Cc1cc(CN2C3(CC(=O)NC3=O)c3ccccc3S2(=O)=O)ccc1Br (centres undefined) | <15 | – | –
